Results reported in ChEMBL document CHEMBL1158489, “Synthesis and evaluation of 4-acyl-2-thiazolylhydrazone derivatives for anti-Toxoplasma efficacy in vitro” (J Med Chem, 2009).
Activity calls are given as the source filed them. No cut-off for these calls is given here.

Columns and labels:
Toxoplasma gondii [1] = experiment: Antiparasitic activity against Toxoplasma gondii 2F tachyzoites infected in HFF assessed as parasite growth inhibition-related decrease in beta-galactosidase activity treated prior to infection measured after 5 days by spectrophotometry; assay type: functional, organism-based; conditions: 120 h
[2] = Cytotoxicity against human HFF by spectrophotometry; assay type: cell-based; conditions: HFF cells, read-out: TD50 (the source's name)
[3] = Therapeutic index, ratio of TD50 for human HFF to IC50 for Toxoplasma gondii 2F tachyzoites; conditions: HFF cells and Toxoplasma gondii 2F tachyzoites, read-out: TI
Toxoplasma gondii [4] = experiment: Antiparasitic activity against Toxoplasma gondii 2F tachyzoites infected in HFF assessed as inhibition of tachyzoite host cell invasion at 25 uM treated 20 mins prior to infection measured after 1 hr using DAPI staining by immunofluorescence microscopy relative to control; assay type: functional; parameters: scale not given: the % may be the effect or the level left
How it was run: (§1)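 Tachyzoites (strain 2F) preincubated with compound or DMSO (final 25 μM) at room temperature 20 min, then added to HFF monolayers; 1 h at 37 °C, 5% CO2, rinsed and fixed. Red/green sequential staining: attached/extracellular parasites labelled Rb anti-p30 with Alexa Fluor 594 (red), penetrated/intracellular green, host nuclei blue. Penetrated and attached counts compared with DMSO control.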

Toxoplasma gondii [5] = experiment: Antiparasitic activity against Toxoplasma gondii 2F tachyzoites infected in HFF assessed as inhibition of intracellular parasite replication at 25 uM treated 2 hrs postinfection measured after 26 hrs using DAPI staining by fluorescence microscopy relative to control; assay type: functional, organism-based
How it was run: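 HFF monolayers inoculated with tachyzoites, 2 h incubation, then compound (final 25 μM) or DMSO control added to medium. Replication ran 26 h; monolayers fixed, permeabilized, immunolabelled with Rb anti-p30 (SAG1) and goat anti-rabbit Alexa Fluor 594 (red), imaged by fluorescence.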

Toxoplasma gondii [6] = experiment: Antiparasitic activity against Toxoplasma gondii 2F tachyzoites infected in HFF assessed as decrease in parasite penetration and attachment to host cell at 25 uM treated 20 mins prior to infection measured after 1 hr using DAPI staining by immunofluorescence microscopy relative to control; assay type: functional; parameters: scale not given: the % may be the effect or the level left; how it was run: as §1

Compound	IC50 (Toxoplasma gondii [1])	CC50 [2]	selectivity ratio [3]	IC90 (Toxoplasma gondii [1])	Activity (Toxoplasma gondii [4])	Activity (Toxoplasma gondii [5])	Activity (Toxoplasma gondii [6])
COc1cc(Cc2cnc(N)nc2N)cc(OC)c1OC [TRIMETHOPRIM]	14 µM	≥ 320 µM	41				
CCOC(=O)c1csc(NN=C2CCCCC2)n1	160 µM	≥ 320 µM	4	638 µM	45%		
CCOC(=O)c1csc(N/N=C(\C)c2ccccn2)n1	3 µM	6 µM	2	7 µM	147%	Active	
CCOC(=O)c1csc(N/N=C(\C)c2cc3ccccc3oc2=O)n1	21 µM	≥ 320 µM	27	55 µM			
O=C(O)c1csc(NN=C2CCCCC2)n1	≥ 320 µM	≥ 320 µM			45%		
O=C(O)c1csc(NN=C2CCCCCC2)n1	179 µM	≥ 320 µM	3	3870 µM			
CCOC(=O)c1csc(N/N=C2/CCC(C)C2)n1 (centres undefined)	59 µM	≥ 320 µM	10	190 µM	48%		
CCOC(=O)c1csc(NN=C2CCCC2)n1	92 µM	≥ 320 µM	6	239 µM			
CCOC(=O)c1csc(NN=C2CCCCCC2)n1	77 µM	≥ 320 µM	7	226 µM			
CCOC(=O)c1csc(N/N=C/c2cccs2)n1	≥ 320 µM	≥ 320 µM					
CCOC(=O)c1csc(N/N=C(\C)c2cccnc2)n1	34 µM	≥ 320 µM	17	86 µM			
CC1CCC/C(=N/Nc2nc(C(=O)O)cs2)C1 (centres undefined)	≥ 320 µM	≥ 320 µM					
CCOC(=O)c1csc(N/N=C(\C)c2ccco2)n1	49 µM	241 µM	5	161 µM			
CCOC(=O)c1csc(N/N=C/c2cccnc2)n1	162 µM	≥ 320 µM	4	398 µM			
CC1CCC/C1=N/Nc1nc(C(=O)O)cs1 (centres undefined)	≥ 320 µM	≥ 320 µM					
CCOC(=O)c1csc(N/N=C/c2ccc3c(c2)OCO3)n1	479 µM	≥ 320 µM	1	2590 µM			

Compound	IC50 (Toxoplasma gondii [1])	CC50 [2]	selectivity ratio [3]	IC90 (Toxoplasma gondii [1])	Activity (Toxoplasma gondii [4])	Activity (Toxoplasma gondii [5])	Activity (Toxoplasma gondii [6])
CCOC(=O)c1csc(N/N=C/c2ccco2)n1	≥ 320 µM	≥ 320 µM					
O=C(O)c1csc(NN=C2CCCC2)n1	≥ 320 µM	≥ 320 µM					47%
CCOC(=O)c1csc(N/N=C(\C)c2ccncc2)n1	64 µM	≥ 320 µM	9	188 µM			
CC1CC/C(=N/Nc2nc(C(=O)O)cs2)C1 (centres undefined)	38 µM	82 µM	2	70 µM	47%		
CCOC(=O)c1csc(N/N=C/c2cccc3ccccc23)n1	52 µM	≥ 320 µM	11	182 µM	35%		47%
CC1CCC(=NNc2nc(C(=O)O)cs2)CC1 (centres undefined)	≥ 320 µM	≥ 320 µM					
CCOC(=O)c1csc(N/N=C2/CCCC2C)n1 (centres undefined)	130 µM	≥ 320 µM	4	248 µM			
CCOC(=O)c1csc(N/N=C/c2ccncc2)n1	≥ 320 µM	≥ 320 µM			49%		
CC1CCCC/C1=N/Nc1nc(C(=O)O)cs1 (centres undefined)	128 µM	≥ 320 µM	4	310 µM			
CCOC(=O)c1csc(N/N=C2/CCCCC2C)n1 (centres undefined)	185 µM	≥ 320 µM	3	508 µM			
CCOC(=O)c1csc(N/N=C2/CCCC(C)C2)n1 (centres undefined)	15 µM	84 µM	6	46 µM	48%		
CCOC(=O)c1csc(N/N=C(\C)c2ccc3ccccc3c2)n1	43 µM	127 µM	3	88 µM	45%		
CCOC(=O)c1csc(N/N=C/c2c[nH]c3ccccc23)n1	280 µM	≥ 320 µM	2	2240 µM			
CCOC(=O)c1csc(N/N=C(\C)c2cccs2)n1	37 µM	≥ 320 µM	15	136 µM			
CCOC(=O)c1csc(NN=C2CCC(C)CC2)n1 (centres undefined)	60 µM	≥ 320 µM	9	151 µM			
